The record followed here is ChEMBL document CHEMBL1151818, “Antimalarial peptides from marine cyanobacteria: isolation and structural elucidation of gallinamide A” (J Nat Prod, 2009).

One data set relates to Trypanosoma cruzi. Kind of data set: Antitrypanosomal activity against Trypanosoma cruzi at 16.9 uM. The class given is functional, organism-based. The procedure, abridged:
(§1)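 In vitro assay; 16.9 µM was the highest concentration tested.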

Data set [1] deals with NCI-H460. Kind of data set: Cytotoxicity against human NCI-H460 cells. The class given is functional. The note with it: read-out: TC50 (the source's name). An outline of the steps:
as §1

The next data set concerns Plasmodium falciparum. Kind of data set: Antimalarial activity against chloroquine-resistant Plasmodium falciparum W2. Format: functional, organism-based.
Data set [2] deals with NCI-H460. Kind of data set: Cytotoxicity against human NCI-H460 cells at 16.9 uM. The class given is functional, cell-based. The procedure, abridged: as §1
The subject of another data set is Leishmania donovani. Kind of data set: Antileishmanial activity against Leishmania donovani. Format: functional, organism-based.
The test system of the next data set is N2a. Kind of data set: Cytotoxicity against mouse Neuro2a cells at 16.9 uM. The class given is functional, cell-based. The procedure, abridged:
as §1

Data set [3] in a line: Cytotoxicity against african green monkey Vero cells. The note with it: chlorocebus sabaeus, read-out: TC50 (the source's name). Format: cell-based.

Active and inactive are the calls of the source. The calls are words filed in the database; no cut-off is given here. Non-standard residues stand in square brackets, D forms with d. Residues, ends and D or L forms follow the SMILES beside them. *: point of attachment. X1 = COC1=CC(=O)N(C(=O)[C@@H](O*)C(C)C)[C@H]1Cc1ccccc1; NMe2Val = CC(C)[C@@H](C(=O)*)N(C)C; NMeV = CN[C@H](C(=O)O)C(C)C Bounds are passed on as bounds.

As for `CC1CS(=O)(=O)CCN1/N=C/c1ccc([N+](=O)[O-])o1` (stereo not given) [NIFURTIMOX], in the data set with Trypanosoma cruzi, the IC50 (in general, the concentration at which inhibition is half-maximal) came to 13.5 µM.
As for `COC1=CC(=O)N(C(=O)[C@@H](OC(=O)[C@@H]2CCCN2C(=O)[C@@H]2CCCN2C(=O)[C@H](C(C)C)N(C)C(=O)[C@@H](NC(=O)[C@H](C(C)C)N(C)C)C(C)C)C(C)C)[C@H]1Cc1ccccc1` [DOLASTATIN 15] (NMe2Val-V[NMeV]PP-X1), in the data set on NCI-H460 [1], the CC50 was 0.0024 µM. Moreover, the result in the data set with Plasmodium falciparum was Active.
Consider `CC[C@H](C)[C@@H](C(=O)O[C@@H](CC(C)C)C(=O)N[C@@H](CC(C)C)C(=O)N[C@@H](C)/C=C/C(=O)N1C(=O)C=C(OC)[C@@H]1C)N(C)C` [GALLINAMIDE A], for which the outcome in the data set with NCI-H460 [2] and in the data set with N2a was inactive. The IC50 was 8.4 µM in the data set with Plasmodium falciparum, 9.3 µM in the data set with Leishmania donovani and > 16.9 µM in the data set on Trypanosoma cruzi. Further, the CC50 in data set [3] stood at 10.4 µM.
For the compound `C[C@@H]1[C@H](O)[C@@H](C)/C=C/C=C/C=C/C=C/C=C/C=C/C=C/[C@H](O[C@@H]2O[C@H](C)[C@@H](O)[C@H](N)[C@@H]2O)C[C@@H]2O[C@](O)(C[C@@H](O)C[C@@H](O)[C@H](O)CC[C@@H](O)C[C@@H](O)CC(=O)O[C@H]1C)C[C@H](O)[C@H]2C(=O)O` [AMPHOTERICIN B], 0.103 µM corresponded to half-maximal inhibition in the data set on Leishmania donovani (IC50).
